Assay results from ChEMBL document CHEMBL4665801, “Pyrazole-Based Lactate Dehydrogenase Inhibitors with Optimized Cell Activity and Pharmacokinetic Properties” (J Med Chem, 2020).
Activity calls are given as the source filed them. Unless noted, the calls are words filed in the database; no cut-off is given here.

Columns and labels:
[1] = target: Voltage-gated inwardly rectifying potassium channel KCNH2 (Homo sapiens, UniProt Q12809); assay: Inhibition of human ERG by patch clamp method; conditions: dose >10 µM
Mus musculus = assay: In vivo inhibition of LDH in human A673 cells xenografted athymic nude CrTac:NCr-Foxn1nu mouse assessed as reduction in tumor LDH activity at 50 mg/kg, iv after 1 hr by NADH-based UV-VIS spectrometric method relative to control; format: functional, organism-based
In short: (§1)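 Female athymic nude mice carried SQ A673 flank xenografts (2 million cells) and received a single IV dose of 50 mg/kg in PBS-based vehicle. Four mice per time point were sacrificed at 1, 3, 6 and 24 h. Frozen tumor (10–50 mg) was pulverized and lysed in PBS pH 7.4 with 0.1% Triton X-100 on ice for 1 h. Cleared lysate (10–20 μg) was assayed with 10 mM pyruvate and 0.3 mM final NADH, reading NADH oxidation at 340 nm at 37 °C.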

[2] = Cmax in CD-1 mouse at 10 mg/kg, iv and measured up to 24 hrs by LC/MS-MS analysis; format: ADME, organism-based; set-up: route intravenous, dose 10 mg/kg, time <=24; conditions: in vivo
In short: (§2)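 Male CD1 mice, about 6–8 weeks old and 20–30 g, received 10 mg/kg IV in 0.1 M NaOH in PBS adjusted to pH 7–8.5, made fresh on the day of dosing. Three mice per cohort. Blood was taken from the dorsal metatarsal vein at 5, 15, 30 min and 1, 2, 4, 8, 12, 24 h into heparin tubes. Plasma was spun at 4 °C, stored at –75 °C and analysed by LC–MS/MS. For IV dosing Cmax = C0.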

[3] = AUClast in CD-1 mouse at 10 mg/kg, iv and measured up to 24 hrs by LC/MS-MS analysis; format: ADME, organism-based; set-up: route intravenous, dose 10 mg/kg, time <=24; conditions: in vivo; in short: as §2
[4] = Half life in rat liver microsomes at 1 uM in presence of NADPH by LC-MS/MS; format: ADME, Microsome
[5] = Genotoxicity in Salmonella typhimurium by Ames test; format: toxicity; conditions: salmonella enterica subsp. enterica serovar typhimurium
MIA PaCa-2 = assay: Cytotoxicity against human MIA PaCa-2 cells assessed as reduction in cell viability after 48 hrs by CellTiter-Glo assay; format: functional, cell-based; conditions: MIA PaCa-2, 48 h
Sus scrofa = species: Sus scrofa; assay: Inhibition of porcine heart MDH using malic acid as substrate preincubated for 10 mins followed by substrate addition and measured after 5 mins by resazurin based fluorescence based assay; conditions: time 15.0 min
[6] = Half life in human liver cytoplasm; format: ADME, subcellular
[7] = Volume of distribution at steady state in CD-1 mouse at 10 mg/kg, iv and measured up to 24 hrs by LC/MS-MS analysis; format: ADME, organism-based; conditions: in vivo; in short: as §2
[8] = target: T1, L-lactate dehydrogenase A chain (Homo sapiens, UniProt P00338); assay: Inhibition of LDHA in human A673 cells assessed as decrease in lactate production incubated for 2 hrs by lactate oxidase-coupled fluorescence based assay; format: cell-based
[9] = Metabolic stability in mouse hepatocytes; format: ADME, cell-based, Hepatocyte
In short: (§3)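 Time-course stability in human or mouse liver microsomes, or mouse hepatocytes, in the presence of NADPH and UDPGA. Parent compound was monitored at five time points to derive T1/2.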

[10] = Half life in mouse liver microsomes at 1 uM in presence of NADPH by LC-MS/MS; format: ADME, Microsome; in short: as §3
Cytochrome P450 = assay: Induction of CYP450 (unknown origin) at 10 uM; format: ADME, protein assay; conditions: human
Homo sapiens = species: Homo sapiens; assay: Inhibition of LDH in human A673 cells assessed as decrease in extracellular acidification rate at 0.5 to 5 uM preincubated for 1 hr followed by subsequent injections of glucose/oligomycin at 48 mins by seahorse XF GST based assay; format: cell-based; conditions: dose microM 0.5-5, time 108.0 min
In short: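 A673 cells in DMEM with 10% FBS were plated 24 h ahead, then switched to Seahorse basic DMEM with 2 mM glutamine, pH 7.4, and held 1 h at 37 °C without CO2. ECAR was recorded after inhibitor injection at increasing concentrations. At 48 min, glucose (10 mM final), oligomycin (1 μg/mL final) and 2-DG (50 mM final) were injected in sequence.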

[11] = target: T1, L-lactate dehydrogenase A chain; assay: Inhibition of recombinant human LDHA using sodium pyruvate as substrate preincubated for 5 mins followed by diaphorase/resazurin addition and measured after 20 mins by fluorescence based assay
[12] = Permeability of compound at pH 7.4 incubated for 30 mins by PAMPA; format: ADME; conditions: pH 7.4, 0.5 h
In short: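 Stirred double-sink PAMPA with GI-tract lipid/dodecane membrane, pH 7.4 on both sides. Compound was diluted from 10 mM DMSO stock to 0.05 mM (0.5% DMSO final), with 30 min permeation at room temperature. Donor and acceptor were read by UV. Results in 10⁻⁶ cm/s.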

[13] = target: L-lactate dehydrogenase B chain (Homo sapiens) (UniProt P07195); assay: Inhibition of recombinant human LDHB using sodium pyruvate as substrate preincubated for 5 mins followed by diaphorase/resazurin addition and measured after 20 mins by fluorescence based assay
[14] = Half life in mouse liver cytoplasm; format: ADME, subcellular
[15] = target: T1, L-lactate dehydrogenase A chain; assay: Inhibition of GS[HiBiT]GS-tagged LDHA (unknown origin) expressed in HEK-293T cells measured after 1 hr by […]; format: cell-based
In short: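 HEK293T cells were transiently transfected for 24 h with CMV-driven LDHA carrying a C-terminal GS[HiBiT]GS tag, then reseeded at 2500 cells/well in DPBS with Ca/Mg and 1 g/L glucose. […] Cells were lysed with NP40, and 11S (100 nM final) plus furimazine was added.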

[16] = Metabolic stability in dog hepatocytes; format: ADME, cell-based, Canis lupus familiaris, Hepatocyte
[17] = Protein binding in mouse plasma assessed as free fraction; format: ADME, cell-free
[18] = Half life in rat liver cytoplasm; format: ADME, subcellular
[19] = Permeability of compound at pH 7.4 […] incubated for 1 hr by PAMPA-BBB assay; format: ADME; conditions: pH 7.4, 1 h
In short: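 Double-sink PAMPA with 10% porcine brain lipid extract in phospholipid/alkane membrane. 10 mM DMSO stocks were diluted to 0.05 mM at pH 7.4 and stirred 1 h at room temperature. Donor and acceptor were quantified by UV against reference and blank. Results in 10⁻⁶ cm/s.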

[20] = Metabolic stability in rat hepatocytes; format: ADME, cell-based, Hepatocyte
[21] = In vivo inhibition of LDH in human A673 cells xenografted athymic nude CrTac:NCr-Foxn1nu mouse assessed as reduction in tumor LDH activity at 50 mg/kg, iv after 6 hrs by UV-VIS spectrometric method relative to control; format: functional; in short: as §1
[22] = target: T1, L-lactate dehydrogenase A chain; assay: Binding affinity to human His-tagged LDHA by SPR analysis
In short: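 SPR on a Mass-1 instrument gave K_D and k_off. Residence time τ was calculated as 1/k_off (s⁻¹).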

A673 = assay: Cytotoxicity against human A673 cells assessed as reduction in cell viability after 48 hrs by CellTiter-Glo assay; format: functional, cell-based; conditions: A673, 48 h
[23] = Kinetic aqueous solubility of the compound in pH 7.4 PBS buffer at 150 uM measured after 6 hrs by shake flask method; format: physicochemical; conditions: read-out: Kinetic_solubility
In short: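 μSOL kinetic solubility. 10 mM DMSO stocks were diluted with 1-propanol cosolvent to 150 μM final in aqueous pH 7.4 and equilibrated 6 h at room temperature. After filtration, filtrate concentration was read by UV absorbance against a 17 μM reference.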

Chain of L-lactate dehydrogenase B chain (Homo sapiens) (P07195 2-334 limits assumed): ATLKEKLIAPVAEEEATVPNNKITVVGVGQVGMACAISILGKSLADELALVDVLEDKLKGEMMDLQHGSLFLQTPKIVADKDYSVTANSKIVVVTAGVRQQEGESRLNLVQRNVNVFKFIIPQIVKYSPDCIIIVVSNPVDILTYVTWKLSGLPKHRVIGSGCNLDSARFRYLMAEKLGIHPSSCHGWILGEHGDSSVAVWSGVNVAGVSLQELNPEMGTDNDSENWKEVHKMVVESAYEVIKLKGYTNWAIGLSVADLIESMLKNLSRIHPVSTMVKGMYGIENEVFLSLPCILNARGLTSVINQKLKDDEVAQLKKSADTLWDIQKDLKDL
Chain of Voltage-gated inwardly rectifying potassium channel KCNH2 (Q12809 whole entry): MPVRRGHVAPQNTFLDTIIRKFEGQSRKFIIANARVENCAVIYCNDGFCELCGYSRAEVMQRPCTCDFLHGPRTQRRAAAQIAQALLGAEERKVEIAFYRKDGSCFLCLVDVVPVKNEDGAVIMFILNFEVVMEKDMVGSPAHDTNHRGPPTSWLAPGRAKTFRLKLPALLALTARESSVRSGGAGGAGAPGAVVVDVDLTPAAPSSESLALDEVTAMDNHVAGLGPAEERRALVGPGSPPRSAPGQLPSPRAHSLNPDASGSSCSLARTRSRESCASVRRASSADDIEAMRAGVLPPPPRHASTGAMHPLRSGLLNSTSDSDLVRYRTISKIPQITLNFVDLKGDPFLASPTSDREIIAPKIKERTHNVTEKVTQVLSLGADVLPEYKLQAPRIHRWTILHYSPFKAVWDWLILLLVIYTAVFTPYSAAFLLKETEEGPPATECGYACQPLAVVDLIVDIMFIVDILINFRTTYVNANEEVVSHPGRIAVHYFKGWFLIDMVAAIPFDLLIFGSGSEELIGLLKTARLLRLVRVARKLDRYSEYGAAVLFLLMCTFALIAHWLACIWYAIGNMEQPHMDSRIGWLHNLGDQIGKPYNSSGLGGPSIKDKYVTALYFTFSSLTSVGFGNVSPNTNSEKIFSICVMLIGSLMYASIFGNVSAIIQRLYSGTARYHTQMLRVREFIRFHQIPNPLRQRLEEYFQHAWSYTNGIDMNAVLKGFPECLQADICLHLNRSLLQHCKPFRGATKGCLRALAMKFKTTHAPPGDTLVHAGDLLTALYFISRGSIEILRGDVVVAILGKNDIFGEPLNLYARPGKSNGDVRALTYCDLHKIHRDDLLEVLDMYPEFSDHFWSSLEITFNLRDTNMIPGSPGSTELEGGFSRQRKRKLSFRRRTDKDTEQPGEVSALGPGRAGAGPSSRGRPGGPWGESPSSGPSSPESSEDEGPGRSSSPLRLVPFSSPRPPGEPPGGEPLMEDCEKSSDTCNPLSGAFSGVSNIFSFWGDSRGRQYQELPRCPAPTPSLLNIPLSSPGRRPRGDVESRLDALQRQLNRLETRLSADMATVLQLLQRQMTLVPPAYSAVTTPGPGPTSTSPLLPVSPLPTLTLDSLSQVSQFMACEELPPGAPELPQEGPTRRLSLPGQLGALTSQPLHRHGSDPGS

Structure (SMILES)	INH [1] [µM]	inhibition (Mus musculus)	Cmax [2] [ng/mL]	AUClast [3] [ng·h/mL]	half-life at 1 µM [4] [h]	Activity [5]	IC50 (MIA PaCa-2) [nM]	inhibition (Sus scrofa)	half-life [6] [h]	Vdss [7] [L/kg]	IC50 [8] [nM]	half-life [9] [h]	half-life at 1 µM [10] [h]	Activity (Cytochrome P450)	inhibition (Homo sapiens)	IC50 [11] [nM]	permeability [12]	inhibition [13]	half-life [14] [h]	IC50 [15] [nM]	other results
Cc1ccc(C#Cc2cccc(-c3nn(-c4nc(C(=O)O)cs4)c(CC4CC4)c3Cc3ccc(S(N)(=O)=O)c(F)c3)c2)s1	> 10	Active	33800	16530	> 2	Non-Toxic	347	inactive	> 2	1.7	760	> 2.5	> 2	Not Active	inactive	40	2.2 10^-6 cm/s	Active	> 2	119	half-life [16]: > 2.5 h; Fu [17]: 4.4%; half-life [18]: > 2 h; permeability [19]: 9.6 10^-6 cm/s; half-life [20]: > 2.5 h; inhibition in vivo at 50 mg/kg [21]: 80%; Kd [22]: 0.0634 nM; IC50 (A673): 105 nM; solubility kinetic at 6 h, 150 µM [23]: > 70 µg/mL
Cc1ccc(C#Cc2cc(-c3nn(-c4nc(C(=O)O)cs4)c(CC4CC4)c3Cc3ccc(S(N)(=O)=O)c(F)c3)ccc2F)s1	> 10	Active	41800	10570	> 2	Non-Toxic	257	inactive	> 2	1.79	873	> 2.5	> 2	Not Active	inactive	57	10.4 10^-6 cm/s	Active	> 2	106	half-life [16]: > 2.5 h; Fu [17]: 0.7%; half-life [18]: > 2 h; permeability [19]: 16 10^-6 cm/s; half-life [20]: > 2.5 h; inhibition in vivo at 50 mg/kg [21]: 60%; Kd [22]: 0.0667 nM; IC50 (A673): 119 nM; solubility kinetic at 6 h, 150 µM [23]: > 70 µg/mL
